# According to PubChem BioAssay:
# Calls of active or inactive are those of the source.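 Rule for the calls, unless noted: active = Her2 level under about 52% in both replicate screens, with viability over 70% of control (limit read from the data); inconclusive = Her2 under the limit in one screen only, or viability under 70%; inactive = Her2 level above the set limit.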
# What was measured:
# [1] = reducers of endogenous Her2 protein level, primary screen, SKBR3 breast tumor cells, AlphaScreen, ATP viability (AID 461); details: 18-24 h, measured here: SKBR3 viability, ATP luminescence, at 10 µM;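 for Her2 level: lower value means less Her2 protein in the cells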;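 for viability: percent of carrier control wells set as 100% viability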
# [2] = target: Receptor tyrosine-protein kinase erbB-2 (Homo sapiens) (UniProt P04626); test: as above; details: 18-24 h, at 10 µM, stronger effect = lower value
# Receptor tyrosine-protein kinase erbB-2 (Homo sapiens), sequence (P04626 whole entry, looked up): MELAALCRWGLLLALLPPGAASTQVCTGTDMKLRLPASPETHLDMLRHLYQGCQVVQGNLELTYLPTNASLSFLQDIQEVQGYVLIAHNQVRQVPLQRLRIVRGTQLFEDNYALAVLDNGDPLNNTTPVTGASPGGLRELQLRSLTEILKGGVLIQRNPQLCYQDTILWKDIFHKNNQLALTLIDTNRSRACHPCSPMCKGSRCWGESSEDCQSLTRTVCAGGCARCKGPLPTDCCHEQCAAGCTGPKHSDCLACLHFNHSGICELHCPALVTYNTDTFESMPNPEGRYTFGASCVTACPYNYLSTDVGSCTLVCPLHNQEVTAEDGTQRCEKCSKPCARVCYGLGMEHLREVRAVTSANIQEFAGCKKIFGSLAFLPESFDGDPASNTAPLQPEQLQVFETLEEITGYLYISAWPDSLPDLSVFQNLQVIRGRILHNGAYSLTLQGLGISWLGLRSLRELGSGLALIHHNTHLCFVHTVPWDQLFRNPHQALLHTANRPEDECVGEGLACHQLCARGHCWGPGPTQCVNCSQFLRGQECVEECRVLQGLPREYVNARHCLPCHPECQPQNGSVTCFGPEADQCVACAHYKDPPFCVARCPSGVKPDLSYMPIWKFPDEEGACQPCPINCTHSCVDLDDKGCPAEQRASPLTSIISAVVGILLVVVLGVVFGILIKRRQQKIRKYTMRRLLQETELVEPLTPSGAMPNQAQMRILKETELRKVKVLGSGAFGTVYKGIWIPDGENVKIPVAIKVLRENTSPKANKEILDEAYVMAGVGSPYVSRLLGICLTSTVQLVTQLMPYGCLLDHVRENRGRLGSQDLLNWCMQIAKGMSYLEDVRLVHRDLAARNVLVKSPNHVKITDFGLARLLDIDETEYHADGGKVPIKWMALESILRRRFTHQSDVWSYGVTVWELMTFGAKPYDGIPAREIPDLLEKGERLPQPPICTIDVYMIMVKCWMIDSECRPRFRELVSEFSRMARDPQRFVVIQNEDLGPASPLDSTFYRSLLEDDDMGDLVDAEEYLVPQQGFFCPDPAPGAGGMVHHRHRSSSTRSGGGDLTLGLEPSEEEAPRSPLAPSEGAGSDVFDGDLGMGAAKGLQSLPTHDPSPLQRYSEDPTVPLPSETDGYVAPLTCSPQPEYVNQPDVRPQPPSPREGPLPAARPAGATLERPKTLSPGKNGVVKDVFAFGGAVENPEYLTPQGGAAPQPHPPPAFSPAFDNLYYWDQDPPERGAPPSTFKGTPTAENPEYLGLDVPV
# [3] = SK-BR-3 cell growth inhibitors, pilot screen, 24 h, human (AID 572;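 active = viability at or below 10% of carrier control in both of two separate runs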;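 note: compound exposure lasted between 18 and 24 h rather than exactly 24 h; 100% = carrier-treated control wells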); details: SK-BR-3 viability, CellTiter-Glo luminescence, at 10 µM, stronger effect = lower value
# [4] = HUVEC growth inhibition – cell-based, human, primary screen (AID 575;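 active = viability at or below 30% in both replicate assays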;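 note: 100% = median of untreated cell wells with 0.1% DMSO on each plate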); details: HUVEC proliferation, CellTiter-Glo luminescence, 72 h; at 10 µM; stronger effect = lower value
# Outline: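 Assay system: primary human umbilical vein endothelial cells / Buffer or medium: endothelial basal medium with 2% FBS plus growth supplements / Compound dosing: one dose, 10 µM final, 0.1% DMSO / Timing: 72 h treatment at 37 °C / Signal: CTG luminescence / Benchmarks: 32 DMSO-only cell-control wells (high), 32 MePR drug-control wells (low) per plate / Plate: collagen-coated 384-well format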
# [5] = growth inhibitors of H69AR lung tumor, primary screen, human, duplicate replicates (AID 580;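 active = viability at or under a set limit in both replicates, limit being median viability minus 3 SD, cut at about 48% in these data, passing the limit was not always enough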;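 note: 100% = mean luminescence of untreated wells and 0% = no signal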); details: H69AR lung tumor cells viability, ATP luminescence, 72 h; at 10 µM; stronger effect = lower value
# [6] = reversal of MRP1-mediated doxorubicin resistance, pilot screen, H69AR cells, doxorubicin co-treatment (AID 601;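 active = viability loss from added drug above about 55%, and viability with drug at most 40%, in both replicates, limit read from the data, passing the limit was not always enough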); details: CellTiter-Glo, 72 h, at 10 µM; for differential viability (reversal): stronger effect = higher value
# [7] = 384-well plate pilot, post-Golgi transport modulator project, inhibition of yeast transport mutant growth (AID 636; in the data active = inhibition above about 31%); details: absorbance 615 nm, about 18 h, stronger effect = higher value
# [8] = growth suppression of yeast trafficking mutant, preliminary HTS, modulators of trafficking downstream of Golgi apparatus project, 1536-format plate, OD 615 nm (AID 637; in the data active = inhibition above about 30%); details: yeast transport mutant growth, absorbance 615 nm, 18 h; stronger effect = higher value
# [9] = H69AR cells + 2 uM doxorubicin, measured here: viability with 2 uM doxorubicin, stronger effect = lower value
# [10] = H69AR cells, compound alone cytotoxicity
Structure (SMILES),viability [1],Her2 level [2],viability [3],viability [4],viability [5],differential viability (reversal) ([6]; H69AR cells + 2 uM doxorubicin),"viability [6, 9]","viability [6, 10]",inhibition [7],inhibition [8]
Cc1cc2ccccc2n1CCNC(=O)c1ccc(S(=O)(=O)N2CCOCC2)cc1,95.5%,90% (inactive),95.5% (inactive),85% (inactive),93% (inactive),-4.87% (inactive),97.8%,93%,-7.57% (inactive),1.75% (inactive)
O=C(c1cccs1)c1cn(CC(=O)N2CCc3ccccc3C2)c2ccccc12,93%,108% (inactive),93% (inactive),86.1% (inactive),86.9% (inactive),7.43% (inactive),79.5%,86.9%,-6.13% (inactive),1.45% (inactive)
Cn1c(SCC(=O)c2ccc(-c3ccccc3)cc2)nnc1-c1ccco1,120%,93.5% (inactive),120% (inactive),93.7% (inactive),88.1% (inactive),-2.98% (inactive),91.1%,88.1%,-5.6% (inactive),9.68% (inactive)
Cc1cc(C(=O)Nc2sc3c(c2C#N)CCCCC3)cs1,91.5%,92.5% (inactive),91.5% (inactive),76.6% (inactive),77.1% (inactive),-4.53% (inactive),81.7%,77.1%,-3.47% (inactive),-4.1% (inactive)
C=CCN(CC=C)C(=O)CN1C(=O)c2ccccc2C1=O,125%,89.5% (inactive),125% (inactive),97.5% (inactive),92.2% (inactive),0.065% (inactive),92.1%,92.2%,0% (inactive),1.13% (inactive)
Cc1ccc2nc(SC(C)C(=O)N3CCCC3)[nH]c2c1 (stereo not given),87.5%,108% (inactive),87.5% (inactive),91.4% (inactive),97.6% (inactive),6.04% (inactive),91.6%,97.6%,-0.92% (inactive),-6.35% (inactive)
COc1ccc(OC)c2[nH]c(=O)c(CCNC(=O)CC(C)C)cc12,111%,104% (inactive),111% (inactive),106% (inactive),100% (inactive),4.93% (inactive),95.2%,100%,-8.77% (inactive),-4.44% (inactive)
CCn1c(C(Cc2ccccc2)NC(=O)COC)nc2ccccc21 (stereo not given),102%,92% (inactive),102% (inactive),102% (inactive),87.4% (inactive),8.84% (inactive),78.6%,87.4%,-6.13% (inactive),4% (inactive)
NC(=O)C1(N2CCCCC2)CCN(CC(=O)Nc2cc(Cl)ccc2Cl)CC1,105%,91.5% (inactive),105% (inactive),81.6% (inactive),91.8% (inactive),-11.5% (inactive),103%,91.8%,-1.6% (inactive),2.79% (inactive)
COc1ccccc1N1CCN(S(=O)(=O)CC23CCC(CC2=O)C3(C)C)CC1 (stereo not given),102%,94% (inactive),102% (inactive),76.9% (inactive),84.5% (inactive),0.875% (inactive),83.6%,84.5%,-0.52% (inactive),-3.67% (inactive)
COc1ccc(CCn2c(N)c(C#N)c3nc4ccccc4nc32)cc1OC,64%,82.5% (inactive),64% (inactive),94.3% (inactive),90.4% (inactive),0.84% (inactive),89.6%,90.4%,-1.45% (inactive),7.87% (inactive)
CC(C)(C)n1nnnc1C(c1cccc(C#N)c1)N1CCC(Cc2ccccc2)CC1 (stereo not given),87.5%,86% (inactive),87.5% (inactive),114% (inactive),86.1% (inactive),-0.44% (inactive),86.6%,86.1%,-0.79% (inactive),1.77% (inactive)
CCCn1c(SCC(=O)Nc2nnc(-c3ccccc3)s2)nnc1-c1ccccn1,98.5%,112% (inactive),98.5% (inactive),84.6% (inactive),102% (inactive),5.49% (inactive),96.8%,102%,-2.7% (inactive),25% (inactive)
CCc1nnc(NC(=O)c2ccc(-c3cccc(C(F)(F)F)c3)o2)s1,102%,130% (inactive),102% (inactive),102% (inactive),91.4% (inactive),11.2% (inactive),80.2%,91.4%,-5.6% (inactive),-4.03% (inactive)
Cn1nnc2c(sc3nc(N4CCOCC4)c4c(c32)CCCC4)c1=O,100%,114% (inactive),100% (inactive),90.9% (inactive),81.6% (inactive),-7.71% (inactive),89.3%,81.6%,-0.53% (inactive),-5.08% (inactive)
Clc1ccccc1OCCCCn1ccnc1,95%,114% (inactive),95% (inactive),95.9% (inactive),83.7% (inactive),11.4% (inactive),72.3%,83.7%,2.34% (inactive),-4.33% (inactive)

Structure (SMILES),viability [1],Her2 level [2],viability [3],viability [4],viability [5],differential viability (reversal) ([6]; H69AR cells + 2 uM doxorubicin),"viability [6, 9]","viability [6, 10]",inhibition [7],inhibition [8]
Cc1ccnc(N2CCN(C(=O)CSc3nc4ccccc4nc3N3CCCCC3)CC2)c1,109%,70.5% (inactive),109% (inactive),62% (inactive),92.7% (inactive),9.7% (inactive),83%,92.7%,-3.03% (inactive),-2.83% (inactive)
CCCCN(CCCNC(=O)C1CCN(S(=O)(=O)CC)CC1)c1ccccc1,87%,89.5% (inactive),87% (inactive),97.3% (inactive),96.6% (inactive),-1.6% (inactive),98.2%,96.6%,-2.89% (inactive),-6.83% (inactive)
O=S(CC(O)COCc1ccc(Cl)cc1)c1ccccn1 (stereo not given),100%,90.5% (inactive),100% (inactive),111% (inactive),93% (inactive),1.46% (inactive),91.5%,93%,-1.95% (inactive),-3.93% (inactive)
COc1cccc(-n2c(CNc3ccc(F)cc3)nnc2SCC(N)=O)c1,115%,82.5% (inactive),115% (inactive),101% (inactive),90.4% (inactive),8.77% (inactive),81.6%,90.4%,-4.67% (inactive),0.97% (inactive)
O=C1c2ccccc2C(Nc2ccc3nc(-c4cccnc4)[nH]c3c2)N1Cc1ccco1 (stereo not given),88.5%,108% (inactive),88.5% (inactive),87.5% (inactive),91.2% (inactive),10.1% (inactive),81.1%,91.2%,2.44% (inactive),-4.17% (inactive)
CC(C)COC(=O)C(C#N)c1nc2ccccc2nc1N1CCN(Cc2ccccc2)CC1 (stereo not given),76%,85.5% (inactive),76% (inactive),64.7% (inactive),74.7% (inactive),-5.91% (inactive),80.6%,74.7%,-4.53% (inactive),14.3% (inactive)
O=C(NC1CCCCCC1)C1CCCN(S(=O)(=O)c2cccs2)C1 (stereo not given),90%,118% (inactive),90% (inactive),101% (inactive),105% (inactive),17.6% (inactive),87.8%,105%,-0.92% (inactive),-6.5% (inactive)
Cc1ccccc1NS(=O)(=O)c1cc(C(=O)N2CCCC2)ccc1C,108%,91.5% (inactive),108% (inactive),82.9% (inactive),84.2% (inactive),-4.14% (inactive),88.4%,84.2%,-5.14% (inactive),-8.25% (inactive)
COC(=O)c1ccccc1NC(=O)Nc1cccs1,99.5%,90.5% (inactive),99.5% (inactive),84.3% (inactive),82.4% (inactive),7.46% (inactive),74.9%,82.4%,-3.73% (inactive),0% (inactive)
O=S(=O)(c1ccc(OCC(O)CN2CCN(c3ccccc3)CC2)cc1)N1CCOCC1 (stereo not given),100%,90% (inactive),100% (inactive),110% (inactive),96.4% (inactive),5.24% (inactive),91.2%,96.4%,-7.57% (inactive),-3.67% (inactive)
O=C(CSc1nnc(-c2cccs2)o1)NCC1CN(Cc2ccccc2)CCO1 (stereo not given),99.5%,90.5% (inactive),99.5% (inactive),106% (inactive),85.1% (inactive),-13.7% (inactive),98.8%,85.1%,-1.69% (inactive),-1.9% (inactive)
CCOC(=O)CSc1nn(C)c(=S)s1,97.5%,106% (inactive),97.5% (inactive),73.2% (inactive),102% (inactive),7.25% (inactive),94.9%,102%,-2.4% (inactive),-1.5% (inactive)
CCOC(=O)c1cccc(NC(=O)C2CCN(S(=O)(=O)c3cccs3)CC2)c1,75.5%,96% (inactive),75.5% (inactive),60.7% (inactive),65% (inactive),-7.91% (inactive),72.9%,65%,-5.58% (inactive),-3.81% (inactive)
Cc1cccc2cc(C#N)c(NCCNC(=O)NC3CCCCC3)nc12,97.5%,84.5% (inactive),97.5% (inactive),48.3% (inactive),75.1% (inactive),-7.59% (inactive),82.7%,75.1%,-2.37% (inactive),-3.45% (inactive)
Nc1c(N2CCCCC2)c(=O)[nH]c(=O)n1-c1ccccc1,105%,139% (inactive),105% (inactive),102% (inactive),109% (inactive),13.9% (inactive),95.3%,109%,-2.86% (inactive),-4.33% (inactive)
O=C(NCC1COc2ccccc2O1)c1ccc(NC(=O)c2ccco2)cc1 (stereo not given),85.5%,83% (inactive),85.5% (inactive),105% (inactive),99.1% (inactive),6.69% (inactive),92.4%,99.1%,0% (inactive),-2.33% (inactive)
